# Screening results: PubChem, several laboratories
# A selection: hits, their analogues and other compounds. The true share with any hit is near 2.3%.
# PP5 primary – blocks human protein phosphatase 5 activity. inhibition, % at 6.7 µM. P53041. 320,000 tested, 0.18% active. purified PP5c, OMFP substrate fluorescence;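 active = inhibition above the campaign's mean inhibition across all tested compounds plus 3 SD, cut at about 9.5% in these data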;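 note: 0% = DMSO only and 100% = 100 µM cantharidin control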
# Target sequence (P53041 whole entry, looked up): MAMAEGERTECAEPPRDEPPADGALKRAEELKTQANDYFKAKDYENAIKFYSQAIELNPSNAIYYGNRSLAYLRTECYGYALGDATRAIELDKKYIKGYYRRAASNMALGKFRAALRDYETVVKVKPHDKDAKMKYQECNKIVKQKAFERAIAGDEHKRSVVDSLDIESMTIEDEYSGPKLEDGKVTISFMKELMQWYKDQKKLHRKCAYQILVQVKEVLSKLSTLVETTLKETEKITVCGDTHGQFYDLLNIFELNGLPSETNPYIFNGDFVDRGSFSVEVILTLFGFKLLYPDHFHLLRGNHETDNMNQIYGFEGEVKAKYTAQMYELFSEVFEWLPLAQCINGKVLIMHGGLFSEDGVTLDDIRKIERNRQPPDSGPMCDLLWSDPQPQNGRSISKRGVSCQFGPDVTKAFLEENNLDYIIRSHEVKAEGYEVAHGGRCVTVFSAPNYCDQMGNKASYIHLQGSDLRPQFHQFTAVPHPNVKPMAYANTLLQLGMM
# UBC13 inh – human UBC13 polyubiquitination inhibition | UBC13 polyubiquitin chain formation, TR-FRET | P61088 | 330,000 tested, 0.47% active | inhibition, % at 20 µM; in the data active = inhibition above about 45%, passing the limit was not always enough
# Target sequence (P61088 whole entry, looked up): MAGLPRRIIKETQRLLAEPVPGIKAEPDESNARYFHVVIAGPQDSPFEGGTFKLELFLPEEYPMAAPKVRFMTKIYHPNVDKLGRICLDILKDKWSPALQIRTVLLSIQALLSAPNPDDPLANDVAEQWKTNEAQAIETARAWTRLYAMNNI
# PP1 inh – PP1-alpha (human) inhibition in PP5 counter-screen; P62136; purified PP1alpha, OMFP fluorescence; inhibition, % at 6.7 µM; 320,000 tested, 0.9% active; AID 2235;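 active = inhibition above the mean inhibition of all tested compounds plus 3 SD, computed separately for each screening campaign, cut at about 15% in these data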
# CTSL1 counter – counter-screen for PFM18AAP inhibitors: inhibitors of F. hepatica cathepsin L1. recombinant F. hepatica cathepsin L1, Z-Leu-Arg-MCA fluorescence. inhibition, % at 5.96 µM. 300,000 tested, 0.49% active. AID 1906;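 active = inhibition above the mean of all tested compounds plus 3 SD, set per screening campaign, cut at about 17% in these data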;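 note: 0% = plate median of test compound wells and 100% = 1 µM Z-Phe-Ala-diazomethylketone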
# UCH37 inh – inhibitors of human deubiquitinating enzyme UCH37; inhibition, % (test concentration not listed); AID 588478; Q9Y5K5; 330,000 tested, 0.33% active; purified proteasome/UCH37, Ub-AMC cleavage fluorescence;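 active = mean inhibition over replicate wells above about 20%, limit read from the data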;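 note: 0% = compound-free wells with enzyme and 100% = wells lacking proteasome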
#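 assay system = human UCH37 enzyme supplied as purified proteasome complex | amount = proteasome at 0.15 nM in the dispensed enzyme solution | schedule = 30 min compound-proteasome preincubation then 25 min substrate reaction, room temperature | measured by = fluorescence, ex 355 nm, em 460 nm | benchmarks = no-proteasome wells (full inhibition) and compound-free wells (no inhibition)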
# PREPL inhibitor – inhibits the human prolyl oligopeptidase-like enzyme; Q4J6C6; recombinant PREPL, fluorescence polarization activity-based probe; inhibition, % at 5.96 µM; 320,000 tested, 0.68% active;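 note: 0% = enzyme with DMSO and 100% = wells lacking enzyme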
# PREPL confirm – confirmation of human PREPL enzyme inhibitors | 2,000 tested, 67% active | inhibition, % at 5.96 µM | AID 2803 | shares compounds with PREPL inhibitor | recombinant PREPL, fluorescence polarization activity probe;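 note: 0% = protein with DMSO and 100% = wells lacking protein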
# * = called active by the depositor; nt = no result given. Cut-off read from the data, not from the text of the source, unless noted: active = inhibition above about 43%; inactive = the rest.
SMILES,PP5 primary,UBC13 inh,PP1 inh,CTSL1 counter,UCH37 inh,PREPL inhibitor,PREPL confirm
Clc1ccccc1C=NNc1cc(N2CCOCC2)ncn1,nt,nt,nt,nt,3.2,nt,nt
CC(C)(C)[C@H]1COC(=O)[C@H](Cc2ccc(F)cc2)CC/C=C/C[C@@H](CC(=O)N[C@H](CO)Cc2ccccc2)C(=O)N1,nt,-6.3,nt,nt,4.2,45.9*,49.4*
COc1ccc2ccccc2c1C=NNC(=O)CC1(C)OCCCO1,nt,nt,nt,nt,4.3,nt,nt
COc1cc(Cl)cc(/C=C/c2ccc3cccc(O)c3n2)c1OC,-0.7,-21.6,2.8,0.8,4.7,13.8,nt
O=C(NN=Cc1ccccn1)c1cccc(NC(=O)c2ccc(Cl)cc2)c1,nt,nt,nt,nt,-5.0,nt,nt
COc1cccc(C=NNC(=S)Nc2cccc(C(=O)O)c2)c1,nt,nt,nt,nt,9.5,nt,nt
CCOc1ccc(-c2c(C(=O)NN=Cc3ccncc3)nnn2-c2nonc2N)cc1,nt,nt,nt,nt,0.9,nt,nt
N=C1/C(=C\c2ccc(OC(=O)c3ccccc3Cl)cc2)C(=O)N=C2SC(N3CCOCC3)=NN12,1.2,-29.3,8.5,2.1,9.3,52.9*,16.3
C=CCNC(=O)/C(C#N)=C/c1c(N2CCN(c3ccc(OC)cc3)CC2)nc2c(C)cccn2c1=O,1.1,5.4,8.3,-1.8,3.3,57.1*,49.5*
O=C(COc1cccnc1[N+](=O)[O-])Nc1c(Cl)cccc1Cl,nt,-17.9,nt,nt,0.2,5.3,nt
CC(C)Cn1cc(C(=O)N2CCN(c3ccccn3)CC2)c2c3ccccc3n(C)c2c1=O,1.4,19.2,-0.5,-2.0,-44.9,51.0*,42.5
CNC(=S)N1N=C(c2ccc(C)cc2)CC1c1ccc(N(C)C)cc1 (stereo not drawn),1.9,18.5,2.2,0.9,-0.7,50.7*,57.4*
CCOc1ccc(-c2cnc(NCc3cccc4ccccc34)n2CCOC)cc1,1.9,15.9,2.0,-1.3,1.5,47.4*,42.7
C=CCn1c(N2CCN(c3ccc(OC)cc3)CC2)nc2c1c(=O)[nH]c(=O)n2C,1.6,11.7,-2.8,6.6,3.8,48.6*,38.4
NC(=NOC(=O)CCC1CCCC1)c1cccc([N+](=O)[O-])c1,nt,nt,nt,nt,0.6,nt,nt
CCC(C)(C)n1nnnc1C(c1cccnc1)N1CCN(c2cccc(C(F)(F)F)c2)CC1 (stereo not drawn),3.8,-3.1,-1.3,-0.3,1.6,2.0,nt
OC(Cn1ccnc1)c1ccc(Cl)cc1Cl (stereo not drawn),0.6,1.3,0.1,-3.2,-1.3,-13.4,nt
COc1ccc(NS(=O)(=O)c2ccc(NN=Cc3ccc(C(=O)O)cc3)c([N+](=O)[O-])c2)cc1,nt,-101.2,nt,nt,nt,45.1*,40.0
COc1cccc(C2C(C(=O)c3cc4ccccc4o3)=C(O)C(=O)N2CCN(C)C)c1OC (stereo not drawn),1.4,-7.4,-0.1,2.4,9.1,2.1,nt
CC(=O)c1sc(NN=Cc2ccc(C(C)C)cc2)nc1C,nt,nt,nt,nt,-11.5,nt,nt
CCOc1ccccc1C=NNc1nc2c(N)ncnc2n1[C@H]1O[C@@H](CO)[C@H](O)[C@@H]1O,nt,nt,nt,nt,4.0,nt,nt
O=C(Cc1ccccc1)Nc1cccc(N2CCCC2)c1,2.0,1.2,10.7,0.0,1.2,51.3*,19.2
O=C(NN=C/C(Cl)=C/c1ccc([N+](=O)[O-])cc1)C(=O)Nc1ccccc1C(=O)O,nt,nt,nt,nt,14.3,nt,nt
CC1=NN(C(=O)COc2ccccc2)C(O)(c2ccccc2)C1 (stereo not drawn),-0.3,19.2,-1.2,0.2,0.2,1.3,nt
COc1ccc(C=NNC(=O)CCn2c3ccccc3c3ccccc32)cc1OC,nt,nt,nt,nt,0.3,nt,nt
SMILES,PP5 primary,UBC13 inh,PP1 inh,CTSL1 counter,UCH37 inh,PREPL inhibitor,PREPL confirm
COc1ccc(S(=O)(=O)N2CCCC2CNC(=O)C(=O)NCc2ccc(C)cc2)cc1 (stereo not drawn),-0.9,-2.2,-2.7,-1.0,0.9,4.1,nt
COc1ccc(N2CCN(c3cc(C)nc4ccc(OC)cc34)CC2)cc1,2.3,-8.1,-1.5,-1.4,6.5,43.3*,50.4*
c1ccc2c(c1)CCN(c1nc3cc4c(cc3s1)OCCO4)C2,0.2,5.6,1.5,1.4,-3.6,48.0*,38.4
CNC(=S)NN=Cc1cc(Br)c(OCc2ccncc2)c(OC)c1,nt,nt,nt,nt,0.9,nt,nt
N#C/C(=C\Nc1ccccc1O)c1nc2ccccc2o1,7.9,nt,2.3,2.2,3.7,48.3*,35.5
O=C(Nc1ccccc1)c1nc[nH]c1C(=O)NCc1ccccc1,4.4,6.0,0.2,nt,2.2,-0.7,nt
O=C(CN1CCCc2ccccc21)NN=Cc1ccccc1,nt,nt,nt,nt,-3.8,nt,nt
N#C/C(=C\C1CC2C=CC1C2)c1nc2ccccc2[nH]1 (stereo not drawn),0.2,6.9,-0.1,-0.7,-4.0,48.0*,8.8
CCN(CC)S(=O)(=O)c1cccc(C(=O)NN=Cc2ccc(N3CCOCC3)cc2)c1,nt,nt,nt,nt,-35.4,nt,nt
Cc1cc(C)n(-c2ccc([N+](=O)[O-])cc2-c2nn[nH]n2)n1,0.3,-6.4,0.8,0.4,4.1,7.9,nt
O=c1c2ccc([N+](=O)[O-])cc2ncn1CCOc1ccccc1,0.0,-0.5,-1.2,3.0,nt,44.4*,32.7
COc1cc(-c2nnc3sc(Cc4ccc(Cl)cc4)nn23)cc(OC)c1OC,0.3,22.6,6.5,3.6,2.9,53.7*,52.5*
CC(=NNc1nccnc1Cl)c1ccc(Br)cc1,nt,nt,nt,nt,5.8,nt,nt
C#CCOCCOCCOCCNc1nc(N2CCN(C(=O)CCCCCCCCCCNC(=O)Cn3cc(C[C@@H](C)O)nn3)CC2)nc(N2CCN(C(=O)CCCCCCCCCCNC(=O)[C@H](CCCCN)n3cc(CCCC(=O)O)nn3)CC2)n1,2.5,43.9,-1.4,-1.7,4.4,17.6,nt
COc1ccc(-c2c(-c3ccccc3)c(C(=O)C(=O)NCCCN(C)C)n3ccc4cc(OC)c(OC)cc4c23)cc1OC,0.3,9.4,0.7,0.8,4.0,46.0*,52.3*
COc1cc(C2CC(=O)Oc3c(C(CCN4CCN(c5ccccc5)CC4)c4ccc(N(C)C)cc4)c(OC)cc(OC)c32)cc(OC)c1OC (stereo not drawn),1.6,-0.6,12.9,0.8,0.9,31.6,nt
CC1CC(C)CN(C(=O)c2ccc3c(c2NCCO)C(=O)c2ccccc2C3=O)C1 (stereo not drawn),0.7,-263.2,0.6,1.9,5.9,55.6*,57.6*
CCOC(=O)c1cc(CC)sc1N=CC1=C(O)CCCC1=O,nt,nt,nt,nt,-0.2,nt,nt
O=C(C[C@H]1C/C=C\CC[C@H](Cc2ccc(F)cc2)C(=O)OC[C@H]2CCCN2C1=O)N[C@@H](CO)Cc1ccccc1,nt,14.5,nt,nt,2.0,61.1*,53.0*
COc1ccc(C2CC(=O)Oc3c(C(CCN4CCCCC4)c4ccc(N(C)C)cc4)c(OC)cc(OC)c32)cc1 (stereo not drawn),1.5,26.5,1.1,0.1,1.0,47.5*,51.2*
COc1ccccc1-c1nc(C#N)c(N2CCN(c3ccccc3)CC2)o1,1.0,3.9,3.4,3.1,-5.6,48.2*,39.3
CCOc1ccccc1N1Cc2ccccc2C1,2.9,0.6,11.4,-2.1,3.8,-7.8,nt
CC(=O)Nc1ccc(OCC(O)CN2CCN(c3ccc(C)c(Cl)c3)CC2)cc1 (stereo not drawn),0.9,1.3,-2.2,-2.8,0.1,44.5*,39.2
Cc1ccc(NS(=O)(=O)c2cc([N+](=O)[O-])ccc2NNC(=S)Nc2cc(C)ccc2C)c(C)c1,7.2,-51.6,2.8,4.8,9.3,12.9,nt
O=C(C[C@H]1C/C=C\CC[C@@H](Cc2ccc(F)cc2)C(=O)OC[C@H]2CCCN2C1=O)N[C@@H](CO)Cc1ccccc1,nt,3.7,nt,nt,0.7,53.0*,54.1*
